IC50 and MIC data for eight molecules are collected here from ChEMBL document CHEMBL1135784, “Novel antibiotics for the treatment of gram-positive bacterial infections” (J Med Chem, 2002).

The structures appear in SMILES notation. In brackets after ≈: the same amount, converted by molar mass.

Assay type in all cases: functional
For assay [1], the system named is Escherichia coli. As to the kind of experiment: Evaluated for its inhibitory activity against prokaryotic translation by using Escherichia coli transcription-translation assay. The gist of the method: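 Coupled E. coli transcription-translation system with a luciferase reporter; inhibition of bacterial translation measured by luminescence read-out.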
In assay [2] the test system is Staphylococcus epidermidis. The assay is described as follows: Evaluated for its antibacteria activity against Staphylococcus epidermidis 18570. An outline of the steps: (§1)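 Broth microdilution in AOAC broth with 4% dextrose. Compounds tested over 0.125-64 µg/mL. Wells inoculated with a 1:500 dilution of an overnight culture. Plates incubated at 37 °C under 8-10% CO₂ and read after about 20 h. MIC taken as the first concentration with no visible growth.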

The test system of assay [3] is Enterococcus faecium. As to the kind of experiment: Evaluated for its antibacterial activity against Enterococcus faecium L4001. The gist of the method: (§2)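 Broth microdilution in AOAC broth with 4% dextrose, with compounds at 0.125-64 µg/mL. Inoculum was a 1:50 dilution of an overnight culture. Incubation at 37 °C with 8-10% CO₂ for about 20 h. MIC read as the first concentration showing no visible growth.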

In assay [4] the test system is Streptococcus pneumoniae. The assay is described as follows: Evaluated for its antibacterial activity against Streptococcus pneumoniae G9a. An outline of the steps:
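For S. pneumoniae, microdilution used BHI broth diluted 1:10 with 10% bovine serum, and compounds at 0.125-64 µg/mL. Wells received a 1:50 dilution of an overnight culture. Plates were kept at 37 °C in 8-10% CO₂ and read after about 20 h. MIC was the lowest concentration without visible growth.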

Assay [5] has as its system Streptococcus pyogenes. As to the kind of experiment: Evaluated for its antibacterial activity against Str. Pyogenes wacker. An outline of the steps: as §2
Assay [6] has as its system Staphylococcus aureus. The assay is described as follows: Evaluated for its antibacterial activity against Staphylococcus aureus 133. An outline of the steps: as §1
Assay [7] has as its system Enterococcus faecalis. The assay is described as follows: Evaluated for its antibacterial activity against Enterococcus faecalis 18513. The gist of the method: as §2
The subject of assay [8] is Staphylococcus aureus. As to the kind of experiment: Evaluated for its antibacteria activity against Staphylococcus aureus. The gist of the method: as §1

For `CN(CCC[C@H](N)CC(=O)N(C)C1CN=C(NC(N)=O)NC1=O)C(=N)N` (stereo not given in full), the IC50 (commonly the midpoint of a concentration-inhibition curve) in assay [1] is 0.06 µM. Further, the MIC (usually the smallest concentration in the dilution series that meets the test's criterion for growth inhibition) was determined as 0.12 mg/L (≈ 0.325 µM) in assay [2]; 2 mg/L (≈ 5.41 µM) in assay [3]; 4 mg/L (≈ 10.8 µM) in assay [4]; 0.5 mg/L (≈ 1.35 µM) in assay [5]; 0.025 mg/L (≈ 0.0677 µM) in assay [6]; 64 mg/L (≈ 173 µM) in assay [7].

Regarding `CN(C(=O)C[C@@H](N)CCCN=C(N)N)C1CN=C(NC(N)=O)NC1=O` (stereo not given in full), the MIC in assay [2] was 0.25 mg/L (≈ 0.703 µM); in assay [3] it was 2 mg/L (≈ 5.63 µM); in assay [4] it was 16 mg/L (≈ 45 µM); in assay [5], 8 mg/L (≈ 22.5 µM); in assay [6], 0.25 mg/L (≈ 0.703 µM); in assay [7] it was over 16 mg/L.

In turn, `CC(C)/N=C(/N)NCCC[C@H](N)CC(=O)N(C)C1CN=C(NC(N)=O)NC1=O` (stereo not given in full) showed a half-inhibitory concentration (IC50) in assay [1] of 12.5 µM. Besides, the MIC in assay [6] was found to be 12.5 mg/L (≈ 31.4 µM).

In turn, `CC/N=C(/N)NCCC[C@H](N)CC(=O)N(C)C1CN=C(NC(N)=O)NC1=O` (stereo not given in full) returned an IC50 in assay [1] of 12.5 µM. In assay [6], this molecule came in with an MIC of 6.3 mg/L (≈ 16.4 µM).

The molecule `C/N=C(/N)NCCC[C@H](N)CC(=O)N(C)C1CN=C(NC(N)=O)NC1=O` (stereo not given in full) came in with an IC50 in assay [1] of 0.5 µM. Also, the MIC came to 0.13 mg/L (≈ 0.352 µM) in assay [2]; 16 mg/L (≈ 43.3 µM) in assay [3]; 16 mg/L (≈ 43.3 µM) in assay [4]; 4 mg/L (≈ 10.8 µM) in assay [5]; 0.8 mg/L (≈ 2.17 µM) in assay [6]; 64 mg/L (≈ 173 µM) in assay [7].

As to `C/C(N)=N/CCC[C@H](N)CC(=O)N(C)C1CN=C(NC(N)=O)NC1=O` (stereo not given in full), the MIC in assay [8] was determined as 0.2 mg/L (≈ 0.564 µM); in assay [2] it was 0.2 mg/L (≈ 0.564 µM); in assay [3], 16 mg/L (≈ 45.1 µM); in assay [4] it was 16 mg/L (≈ 45.1 µM); in assay [5], 1 mg/L (≈ 2.82 µM); in assay [6], 0.2 mg/L (≈ 0.564 µM). The MIC in assay [7] was over 64 mg/L. Further, the IC50 in assay [1] was 0.1 µM.

`C/N=C(/N)N(C)CCC[C@H](N)CC(=O)N(C)C1CN=C(NC(N)=O)NC1=O.Cl.Cl` (stereo not given in full): in assay [1], the IC50 came to 0.4 µM. For the same molecule, the MIC in assay [2] is 0.5 mg/L; in assay [3], 8 mg/L; in assay [4], 32 mg/L; in assay [5] it was 8 mg/L; in assay [6], 0.4 mg/L; in assay [7] it was over 64 mg/L.

For `CC(C)C(=N)NCCC[C@H](N)CC(=O)N(C)C1CN=C(NC(N)=O)NC1=O` (stereo not given in full), the MIC in assay [6] worked out at 3.2 mg/L (≈ 8.37 µM).
